Data on eleven molecules can be found in ChEMBL document CHEMBL3046765, “Subnanomolar inhibitor of cytochrome bc1 complex designed by optimizing interaction with conformationally flexible residues” (J Am Chem Soc, 2010).

For experiment [1], the target named is Cytochrome b (Sus scrofa, UniProt P24964). The experiment in a line: Inhibition of Sus scrofa (pig) heart cytochrome bc1 complex using succinate and cytochrome c as substrates by spectrophotometric analysis.
The target of experiment [2] is Succinate-ubiquinone oxidoreductase (Sus scrofa) (UniProt A5GZW8+D0VWV4). Kind of experiment: Inhibition of Sus scrofa (pig) heart succinate-ubiquinone reductase using succinate and DCIP as substrate by spectrophotometric analysis by spectrophotometric analysis. In kind it is protein-complex assay. The gist of the method: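 Porcine heart SCR preparation; complex II activity as succinate oxidation by 53 µM DCIP in 100 mM PBS pH 7.4, 0.3 mM EDTA, 20 mM succinate, 23°C, started by enzyme addition. DCIP reduction followed continuously at A600 (ε 21 mM−1cm−1) with varying inhibitor concentrations.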

The target of experiment [3] is T1, Succinate dehydrogenase [ubiquinone] iron-sulfur subunit, mitochondrial (Sus scrofa) (UniProt Q007T0).
T1 sequence (whole entry): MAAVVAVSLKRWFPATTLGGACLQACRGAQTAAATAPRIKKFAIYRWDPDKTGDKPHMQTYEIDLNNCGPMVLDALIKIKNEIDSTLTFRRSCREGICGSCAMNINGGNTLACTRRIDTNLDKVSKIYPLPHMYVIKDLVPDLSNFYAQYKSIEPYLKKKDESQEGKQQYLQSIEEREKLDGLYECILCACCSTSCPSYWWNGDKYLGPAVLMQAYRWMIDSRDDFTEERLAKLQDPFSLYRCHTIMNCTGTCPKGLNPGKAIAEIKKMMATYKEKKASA
Kind of experiment: Inhibition of Sus scrofa (pig) heart succinate-cytochrome c reductase (Electron transport protein complex 2/3) using succinate and cytochrome c as substrate by spectrophotometric analysis. Put shortly:
(§1)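 Progress curves at 0–5 nM inhibitor fitted by nonlinear regression for v0, vs, kobs; kobs versus inhibitor gives k+0, k−0; Ki = k−0/k+0. Cytochrome c 4–48 µM varied at fixed inhibitor for mechanism.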

For experiment [4], the target named is Cytochrome b (Sus scrofa) (UniProt P24964). Kind of experiment: Ratio of azoxystobin Ki to compound Ki for Sus scrofa (pig) heart cytochrome bc1 complex.
Sequence of Cytochrome b (Sus scrofa) (P24964 whole entry): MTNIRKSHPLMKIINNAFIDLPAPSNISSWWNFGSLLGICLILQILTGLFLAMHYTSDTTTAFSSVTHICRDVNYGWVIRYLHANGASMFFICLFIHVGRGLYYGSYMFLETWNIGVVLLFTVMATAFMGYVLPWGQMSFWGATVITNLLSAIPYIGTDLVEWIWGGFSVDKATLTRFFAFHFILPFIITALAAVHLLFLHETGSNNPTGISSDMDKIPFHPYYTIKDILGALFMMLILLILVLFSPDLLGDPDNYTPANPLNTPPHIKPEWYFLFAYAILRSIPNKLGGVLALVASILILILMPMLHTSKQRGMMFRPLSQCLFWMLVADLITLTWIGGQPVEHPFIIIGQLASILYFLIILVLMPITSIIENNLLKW
For experiment [5] the target is unchanged. The experiment in a line: Ratio of kresoxim-methyl Ki to compound Ki for Sus scrofa (pig) heart cytochrome bc1 complex.
The target in experiment [6] is T1, Succinate dehydrogenase [ubiquinone] iron-sulfur subunit, mitochondrial (Sus scrofa). The experiment in a line: Inhibition of Sus scrofa (pig) heart succinate-cytochrome c reductase (Electron transport protein complex 2/3) using succinate and cytochrome c as substrate at 1 to 5 nM by spectrophotometric analysis. The gist of the method: as §1
For experiment [7], the target named is Cytochrome b (Sus scrofa) (UniProt P24964). The experiment in a line: Inhibition of Sus scrofa (pig) heart cytochrome bc1 complex using succinate as substrate at 7.5 to 25 nM by spectropfhotometric analysis.
For experiment [8], the species on record is Sus scrofa. The experiment in a line: Non-competitive inhibition of Sus scrofa (pig) heart cytochrome bc1 complex using cytochrome c as substrate. Put shortly: as §1
The species entered for experiment [9] is Sus scrofa. The experiment in a line: Competitive inhibition of Sus scrofa (pig) heart cytochrome bc1 complex using ubiquinol as substrate.
Experiment [10] addresses Cytochrome b (Sus scrofa) (UniProt P24964). Kind of experiment: Ratio of pyraclostrobin Ki to compound Ki for Sus scrofa (pig) heart cytochrome bc1 complex.

The source made the active and inactive calls. No cut-off for these calls is given here.

Sequence of Cytochrome b (P24964 whole entry): as above

As a reminder, the Ki is the equilibrium dissociation constant of an inhibitor or competing ligand from its target. Read a low Ki as tighter binding. `CO/N=C(/C(=O)OC)c1ccccc1COc1ccccc1C` [KRESOXIM-METHYL]: the affinity in experiment [1], expressed as Ki, was 0.16 µM.
The molecule `CO/N=C(/C(=O)OC)c1ccccc1COc1cc(-c2ccccc2O)nn1C` came in with a Ki in experiment [1] of 0.0038 µM. The inhibition result in experiment [2] was “inactive”. For the same molecule, in experiment [3], the inhibition entry is “Active”.
`CO/C=C(/C(=O)OC)c1ccccc1COc1cc(-c2ccccc2OC)nn1C` came in with an inhibitory constant (Ki) in [1] of 0.0291 µM.
For `CO/C=C(/C(=O)OC)c1ccccc1COc1cc(-c2ccccc2O)nn1C`, the inhibition constant Ki in experiment [1] amounted to 0.0012 µM. Also, the inhibition entry in experiment [2] is “inactive”. For the same molecule, the inhibition entry in [3] is “Active”.
`COC(=O)N(OC)c1ccccc1COc1ccn(-c2ccc(Cl)cc2)n1` [PYRACLOSTROBIN] returned a Ki in experiment [1] of 0.0033 µM.
On to `CO/C=C(/C(=O)OC)c1ccccc1COc1cc(-c2cc(C)ccc2O)nn1C`, for which the Ki in experiment [1] worked out at 0.0031 µM. In experiment [2], the inhibition entry is “inactive”. Moreover, the inhibition result in experiment [3] is “Active”.
`CO/C=C(/C(=O)OC)c1ccccc1COc1cc(-c2ccccc2OCc2ccccc2)nn1C`: affinity in [1] was put at a Ki of 0.0127 µM.
Still for that read-out and setting: the result for `CO/C=C(/C(=O)OC)c1ccccc1COc1cc(-c2cc(C)ccc2OC)nn1C` reads 0.0199 µM.
Consider `CO/C=C(/C(=O)OC)c1ccccc1COc1cc(-c2ccccc2OC(=O)c2ccc(F)cc2)nn1C`, for which the affinity in experiment [1] corresponds to a Ki of 0.0977 µM. Against the preceding molecule, the Ki is about 4.9-fold higher.
Molecule `CO/C=C(/C(=O)OC)c1ccccc1COc1cc(-c2cc(Cl)ccc2O)nn1C` returned a Ki in experiment [1] of 0.00057 µM. Also, the Ratio Ki in [4] came to 522; in experiment [5], 280; in [10] it was 5.8. Moreover, the inhibition entry in [6], in experiment [7], in experiment [8] and in experiment [9] was “Active” in each case. Further, in [2], the inhibition entry is “inactive”.
The molecule `CO/C=C(/C(=O)OC)c1ccccc1Oc1cc(Oc2ccccc2C#N)ncn1` [AZOXYSTROBIN] came in with an inhibitory constant (Ki) in [1] of 0.298 µM.
